Test results: PubChem BioAssay AID449761 (Broad Institute, 2010)
Inconclusive results are not listed. Calls of active or inactive are those of the source.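 The calls were made as follows: active = compounds raising caspase signal with fitted AC50 no more than tenfold above the top tested dose; inconclusive = flat curve at 30 to 70% activity, or unusable fit; inactive = the rest.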

These molecules were tested on MEF WT non-primed, caspase-Glo luminescence, 3 h (assay: caspase activation in non-primed cells, dose response, counter-screen for Bcl2-A1 inhibitor project, cell-based, caspase-Glo luminescence, 3 h (AID 449761)).
Outline: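 Incubation: 3 h compound at 37 °C, 1 h reagent at RT / System: Non-primed wild-type MEF cells / Signal: CaspaseGlo luminescence, reagent diluted 1:1 in 50 mM HEPES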

SMILES | AC50
CCOC(=O)N1C(=O)[C@@](c2ccc(Cl)cc2)(C(C)C)N1C(=O)OCC | > 35 µM (inactive)
CC(C)CCN(C(=O)Cc1ccc(Cl)c(Cl)c1)c1c(N)n(Cc2ccccc2)c(=O)[nH]c1=O | 14.6 µM
CCOC(=O)/C=c1\s/c(=C\c2ccc(C(=O)OC)cc2)c(=O)n1CC(=O)Nc1ccccc1 | > 35 µM (inactive)
C#CC(=O)N(c1cc(OC)ccc1OC)C(C(=O)NC1CCCC1)c1cccs1 (centres undefined) | > 35 µM (inactive)
Cc1nn(Cc2c(Cl)cccc2Cl)c(C)c1NC(=O)c1cn(-c2ccccc2)nc1-c1ccccc1 | 16.6 µM
O=C(Nc1ccc2oc(-c3ccccc3)nc2c1)c1ccccc1F | > 35 µM (inactive)
CCC1CCCCN1S(=O)(=O)c1ccc(NC(=O)c2nc(S(C)(=O)=O)ncc2Cl)cc1 (centres undefined) | 4.2 µM
COc1ccc(NC(=O)C(=O)N/N=C\c2ccc(CNC(=O)C(=O)Nc3ccc(C)c(C)c3)o2)c(OC)c1 | 23.5 µM
Cc1ccc(S(=O)(=O)c2nnn3c2nc(Nc2cccc(C)c2)c2ccccc23)cc1 | > 35 µM (inactive)
COc1cc(-c2cc(-c3ccccc3)nc(SCC(=O)Nc3nccs3)c2C#N)cc(OC)c1OC | > 35 µM (inactive)
CC1CC(C)CN(C(=O)c2ccc(-c3ccc([N+](=O)[O-])cc3)o2)C1 (centres undefined) | > 35 µM (inactive)
Cc1c(CCOC(=O)c2ccc(N3CCOCC3)c([N+](=O)[O-])c2)sc[n+]1CC#N | > 35 µM (inactive)
COc1ccc(N(C(=O)CCl)C(C(=O)NCCc2ccccc2)c2cccs2)cc1Cl (centres undefined) | 27.4 µM
CC[C@H]1CN2CCc3cc(OC)c(OC)cc3[C@@H]2C[C@@H]1C[C@H]1NCCc2cc(OC)c(OC)cc21 | > 35 µM (inactive)
Cc1ccc(NC(=S)NC(NC(=O)Cc2cccc3ccccc23)C(Cl)(Cl)Cl)cc1 (centres undefined) | 22.9 µM
Cc1ccc(N(Cc2cc(=O)[nH]c3ccccc23)C(=O)CCl)cc1 | > 35 µM (inactive)
CCOC(=O)/C(=C\c1ccc([N+](=O)[O-])cc1)C(=O)c1cc(C(C)=O)c(Nc2ccccc2)s1 | 1.46 µM
Cc1cc(C)cc(NC(=O)/C(C#N)=C/c2cn(CC(=O)NCc3ccco3)c3ccccc23)c1 | 8.84 µM
CC(=O)OC(C)(C)/C=C/C(=O)[C@](C)(O)C1[C@H](O)C[C@@]2(C)C3CC=C4C(C[C@H](O)C(=O)C4(C)C)[C@]3(C)C(=O)C[C@]12C (some centres undefined) | > 35 µM (inactive)
NC(=S)c1cn(C2OC(CO)C(O)C2O)c2ncnc(N)c12 (centres undefined) | > 35 µM (inactive)
Cc1ccc(C=C2C(Cl)=C(Cl)C(Cl)=C2Cl)cc1 | 5.72 µM
CCS(=O)(=O)c1ncc(Cl)c(C(=O)Nc2ccccc2OC)n1 | > 35 µM (inactive)
CC(C)(C)c1ccc2c(c1)OC(C(=O)N/N=C\c1ccc[nH]1)CO2 (centres undefined) | > 35 µM (inactive)

SMILES | AC50
COc1cc2ncnc(NCc3ccc(F)cc3)c2cc1OC | > 35 µM (inactive)
C=CC(=O)Nc1ccc(CN2C(=O)N(c3c(Cl)c(OC)cc(OC)c3Cl)Cc3cnc(NCCCCN(CC)CC)nc32)cc1 | > 35 µM (inactive)
O=C(Oc1cccc(/C=N/Nc2nc(Nc3ccccc3)nc(N3CCOCC3)n2)c1)c1ccco1 | > 35 µM (inactive)
Cc1cc(NC(=O)CSc2nc3cc(Cl)ccc3c(=O)n2Cc2ccco2)no1 | > 35 µM (inactive)
CCOC(=O)c1ccc(-c2ccc(/C=N/NC(=O)CN(c3cccc(C)c3)S(C)(=O)=O)o2)cc1 | 31.1 µM
O=C(Nc1ccc2oc(-c3ccccc3Cl)nc2c1)c1cncc(Br)c1 | 30.7 µM
COc1cc(SC#N)ccc1N=Cc1c(C)[nH]n(-c2ccc(C)cc2)c1=O | 34.5 µM
COc1ccc(C2C(O)C(c3c[nH]c4ccccc34)=NN2C(=O)CCl)cc1 (centres undefined) | 36.1 µM
CCOc1cccc(C(=O)Nc2cccc(-c3nnc(-c4ccc(C)cc4)o3)c2)c1 | 23.6 µM
COc1ccc(-c2ccc3c(c2)S(=O)(=O)c2cccc(C(=O)NC[C@@H]4CCCO4)c2C3=O)cc1OC | > 35 µM (inactive)
CC(CCc1ccccc1)NC(=O)c1ccc(NC(=O)c2ccccc2)cc1 (centres undefined) | 27.7 µM
CCCCCCCC/C=C\CCCCCCCC(=O)NCCc1ccc(O)c(O)c1 | 14 µM
COc1cc(NC(=O)c2ccccc2)c(OC)cc1NC(=O)Cc1ccc(Br)cc1 | > 35 µM (inactive)
CC(C)(C)c1ccc(C(=O)Nc2ccc(O)c3c(=O)cc(-c4cccc(Cl)c4)oc23)cc1 | > 35 µM (inactive)
CC(=O)[C@]1(O)Cc2c(O)c3c(c(O)c2[C@@H](O[C@H]2C[C@H](N)[C@H](O)[C@H](C)O2)C1)C(=O)c1ccccc1C3=O | > 35 µM (inactive)
Cc1ccc2c(c1)C(=O)C(=O)N2Cc1ccc(Br)cc1 | > 35 µM (inactive)
CCc1ccc(Nc2n[n+](-c3ccccc3)c(/C=C/c3ccccc3)s2)cc1 | 9.79 µM
CCOC(=O)CSC1=N/C(=C/c2ccc(-n3cncn3)cc2)C(=O)N1C(C)=O | > 35 µM (inactive)
COc1ccc(C(=O)/C=C/C(=O)N(CC(=O)NC2CCCCC2)Cc2cccs2)c(O)c1 | 23.7 µM
Cc1nn(-c2ccccc2)c(Cl)c1CN(C(=O)CCl)c1ccc(Cl)cc1 | 24.6 µM
N#CC(C#N)=C1C=CC=CN1/C(=C\c1ccccc1Cl)C(=O)c1ccccc1 | 5.01 µM
CC(C)CC(NC(=O)c1ccc(Cl)cc1)C(=O)OCC(=O)c1ccc2c(c1)NC(=O)CO2 (centres undefined) | 4.28 µM
O=C(N=Nc1c(O)[nH]c2ccc([N+](=O)[O-])cc12)c1cc(-c2ccccc2Cl)nc2ccccc12 | > 35 µM (inactive)

SMILES | AC50
CCOC(=O)Cc1csc(/N=C/c2c(O)n(-c3ccc(C)c(C)c3)c(=O)c3ccccc23)n1 | 9.55 µM
CCCCC1CCC(C(=O)N(CC(C)C)c2c(N)n(Cc3ccccc3)c(=O)[nH]c2=O)CC1 (centres undefined) | 8 µM
Cc1ccc(C)c(NC(=S)NC(NC(=O)Cc2cccc3ccccc23)C(Cl)(Cl)Cl)c1 (centres undefined) | 12 µM
Cc1ccc2c(c1)c(C1=c3ccccc3=NC1=O)c(O)n2C | > 35 µM (inactive)
O=C(CCl)N=c1sccn1Cc1ccccc1Cl | > 35 µM (inactive)
Cc1ccc(CS(=O)(=O)c2ncc(Cl)c(C(=O)Nc3nnc(C(C)C)s3)n2)cc1 | > 35 µM (inactive)
COC(=O)c1ccc2c(c1)C(C)(C)C(/C=C/c1ccccc1O)=[N+]2C | 8.57 µM
COc1ccc(-c2cc3ccccc3oc2=O)cc1NC(=S)NC(=O)c1ccc2c(c1)OCCO2 | 5.96 µM
CSC[C@@H]1NC(=S)N(c2ccc(C)cc2)C1=O | > 35 µM (inactive)
CCOC(=O)COc1ccccc1/C=C\[N+](=O)[O-] | 12.2 µM
O=C(c1ccc(COc2ccc3ccccc3c2)o1)N1N=C(C(F)F)CC1(O)C(F)F (centres undefined) | > 35 µM (inactive)
COc1cc(/C=C(/C#N)C(=O)Nc2ccc(Cl)cc2)ccc1Oc1nc(Cl)ncc1F | > 35 µM (inactive)
CCOC(=O)C1=C(c2ccccc2)O/C(=C(/C#N)C(F)(F)F)S1 | > 35 µM (inactive)
C=C1CCc2c([nH]c3ccc(OCC(C)C)cc23)C1=O | 14.2 µM
O=C(NN=C1c2ccccc2-c2ccccc21)c1cccc(Br)c1 | 35.6 µM
COc1ccc(C2Nc3ccc4ccccc4c3-c3c2c(=O)oc2ccccc32)cc1 (centres undefined) | 18 µM
Cc1c(C=O)c(C=O)c(C)n1Cc1ccccc1 | > 35 µM (inactive)
CC(=O)OC(C)(C)/C=C/C(=O)C(C)(O)C1[C@H](O)C[C@@]2(C)C3CC=C4C(CC[C@@H](O)C4(C)C)[C@]3(CO)C(=O)C[C@]12C (some centres undefined) | > 35 µM (inactive)
CC(C)N=c1scc(-c2ccco2)n1/N=C/c1ccc(O)c(O)c1 | > 35 µM (inactive)
CC(C)c1cccc(-c2ccc3c(c2)S(=O)(=O)c2cccc(C(=O)NCc4ccccc4Cl)c2C3=O)c1 | > 35 µM (inactive)
COc1ccc(-c2oc(=O)c3cc(OC)c(OC)cc3c2/C=C/c2cccc([N+](=O)[O-])c2)cc1 | > 35 µM (inactive)
COc1cc(/C=C(/C#N)c2nc3ccccc3[nH]2)ccc1OCC(=O)Nc1ccccc1C | 5.91 µM
O=C(NC1CCCCC1)C(c1ccc(F)cc1)N(CCc1ccccc1)C(=O)CN1C(=O)c2ccccc2S1(=O)=O (centres undefined) | 19.6 µM

SMILES | AC50
O=C(NCc1ccccc1Br)c1cccc2c1C(=O)c1ccc(-c3ccc(OC(F)(F)F)cc3)cc1S2(=O)=O | > 35 µM (inactive)
COc1ccc(-c2ccc3c(c2)S(=O)(=O)c2cccc(C(=O)NCCOc4ccccc4)c2C3=O)cc1OC | > 35 µM (inactive)
COc1ccc(C2CC(c3c(O)cc(C)oc3=O)=NCCS2)c(OC)c1 (centres undefined) | > 35 µM (inactive)
COc1ccccc1CCNC(C)CCc1ccc(O)cc1 (centres undefined) | > 35 µM (inactive)
CC(C)(C)C1CCc2onc(C(=O)Nc3cccc(O)c3)c2C1 (centres undefined) | > 35 µM (inactive)
COc1ccc(-c2nc(NC(=O)c3n[nH]c(=O)c4ccccc34)sc2C)cc1 | > 35 µM (inactive)
CC(C)(C)[C@H](N)C(=O)N[C@H]1CCC2C3CC=C4C[C@@H](O)CC[C@]4(C)C3CC[C@@]21C (some centres undefined) | > 35 µM (inactive)
COc1ccc(-c2ccc3c(c2)S(=O)(=O)c2cccc(C(=O)NCc4cccc(OC(F)(F)F)c4)c2C3=O)cc1OC | 8.54 µM
Cc1ccc(Sc2c([N+](=O)[O-])c(=O)n(C)c3ccccc23)cc1 | > 35 µM (inactive)
O=C(COc1ccc(/C=N/NC(=O)c2cc3ccccc3o2)cc1Br)Nc1ccccc1 | 28.5 µM
Cc1cc(C)cc(Cn2ncc(Cl)c(Cl)c2=O)c1 | > 35 µM (inactive)
CC1=NNC(=O)/C1=C\c1cn(-c2ccccc2)nc1-c1ccccc1 | 11.3 µM
CCOC(=O)/C(=C\c1ccc(OC(F)F)cc1)C1=Nn2c(nnc2-c2ccc(Cl)cc2)SC1 | 4.15 µM
Cc1cccc(NC(=O)CSc2nc(C)c(CC(=O)c3ccc(Br)cc3)c(C)c2C#N)c1C | > 35 µM (inactive)
CCN(C(=O)CCN1C(=O)c2ccccc2S1(=O)=O)c1ccccc1 | > 35 µM (inactive)
O=C(Nc1ccc(Cl)cc1Cl)c1cccc(N2C(=O)C=CC2=O)c1 | 35.8 µM
O=C(/C=C/c1ccc(F)cc1)NC(=S)Nc1ccccc1C(=O)NC1CCCCC1 | > 35 µM (inactive)
CCOc1ccc(NC(=S)NC(=O)/C=C/c2ccc(C)cc2)c([N+](=O)[O-])c1 | 21.7 µM
O=C(NCc1ccccc1Cl)c1cccc2c1C(=O)c1ccc(-c3ccc(OC(F)(F)F)cc3)cc1S2(=O)=O | > 35 µM (inactive)
COc1ccc(OC)c2sc(N(CCCN(C)C)C(=O)c3ccc(S(=O)(=O)N4CCc5ccccc5C4)cc3)nc12 | > 35 µM (inactive)
